Experimental data reported in ChEMBL document CHEMBL1129950, “Structural requirements for binding of anandamide-type compounds to the brain cannabinoid receptor” (J Med Chem, 1997).

Assays:
[1] = target: T1, Cannabinoid receptor 1 (Homo sapiens, UniProt P21554); assay: Binding affinity against the cannabinoid receptor
Summary of the method: (§1)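 Whole rat brain synaptosomal membranes (2.4-3.8 µg protein) were competed against 38-48 fmol [3H]HU-243. Drug was serially diluted in 5 mg/mL fatty-acid-free BSA. Final 1 mL held 45 mM Tris-HCl, 2.7 mM MgCl2, 0.9 mM EDTA and 0.58 mg BSA. Incubation was 30 °C, 90 min. Bound ligand was separated by centrifugation, and pellet tips were scintillation-counted. Ki came from displacement.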

[2] = target: Cannabinoid receptor 1 (Rattus norvegicus, UniProt P20272); assay: In vitro binding affinity was determined against rat brain Cannabinoid receptor 1
Summary of the method: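 Drug was serially diluted in 5 mg/mL fatty-acid-free BSA. Final 1 mL held 45 mM Tris-HCl, 2.7 mM MgCl2, 0.9 mM EDTA and 0.58 mg BSA. Incubation was 30 °C, 90 min. Bound ligand was separated by centrifugation, and pellet tips were scintillation-counted. Ki came from displacement.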

[3] = target: T1, Cannabinoid receptor 1; assay: Binding affinity against the Cannabinoid receptor 1 in the presence of PMSF (experiment 2)
[4] = target: T1, Cannabinoid receptor 1; assay: Binding affinity against the cannabinoid receptor (expt 1); summary of the method: as §1
[5] = target: T1, Cannabinoid receptor 1; assay: Binding affinity against the cannabinoid receptor in the presence of PMSF (expt 1)
[6] = target: T1, Cannabinoid receptor 1; assay: Binding affinity against the cannabinoid receptor in the presence of PMSF (expt 3)
[7] = target: T1, Cannabinoid receptor 1; assay: Binding affinity against the cannabinoid receptor in the presence of PMSF
[8] = target: T1, Cannabinoid receptor 1; assay: Binding affinity against the cannabinoid receptor in the presence of PMSF (experiment 2)
[9] = target: T1, Cannabinoid receptor 1; assay: Binding affinity against the cloned human Cannabinoid receptor 1
[10] = target: T1, Cannabinoid receptor 1; assay: Binding affinity against the cloned human Cannabinoid receptor 1; no activity

T1 sequence (P21554 whole entry): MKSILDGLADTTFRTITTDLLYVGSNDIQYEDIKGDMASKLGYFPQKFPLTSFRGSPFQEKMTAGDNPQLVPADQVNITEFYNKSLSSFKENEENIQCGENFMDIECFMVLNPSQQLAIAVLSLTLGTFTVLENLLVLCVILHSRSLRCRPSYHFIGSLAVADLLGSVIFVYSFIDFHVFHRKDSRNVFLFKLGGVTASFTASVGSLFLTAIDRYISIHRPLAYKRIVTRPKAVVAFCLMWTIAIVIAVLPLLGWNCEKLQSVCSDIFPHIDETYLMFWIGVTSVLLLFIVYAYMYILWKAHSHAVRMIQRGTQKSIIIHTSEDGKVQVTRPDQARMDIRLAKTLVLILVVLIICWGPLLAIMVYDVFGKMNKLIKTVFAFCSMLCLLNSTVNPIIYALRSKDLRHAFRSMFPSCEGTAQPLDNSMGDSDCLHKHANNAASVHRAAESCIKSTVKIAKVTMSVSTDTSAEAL
Cannabinoid receptor 1 (Rattus norvegicus, UniProt P20272), sequence (P20272 whole entry): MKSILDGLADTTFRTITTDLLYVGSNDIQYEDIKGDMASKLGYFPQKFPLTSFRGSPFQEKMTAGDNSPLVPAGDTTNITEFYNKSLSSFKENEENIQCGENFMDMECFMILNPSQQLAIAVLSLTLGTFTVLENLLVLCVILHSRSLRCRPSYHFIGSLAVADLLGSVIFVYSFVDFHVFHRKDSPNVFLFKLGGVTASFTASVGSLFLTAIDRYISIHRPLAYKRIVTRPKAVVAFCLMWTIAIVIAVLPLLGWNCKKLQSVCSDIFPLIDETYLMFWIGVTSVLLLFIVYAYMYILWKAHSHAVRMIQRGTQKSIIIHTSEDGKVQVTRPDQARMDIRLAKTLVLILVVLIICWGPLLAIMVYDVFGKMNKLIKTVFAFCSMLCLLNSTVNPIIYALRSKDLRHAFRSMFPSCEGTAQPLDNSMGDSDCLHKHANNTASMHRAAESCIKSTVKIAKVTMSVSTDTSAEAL

SMILES	Ki ([2]; read-out: Ki) [nM]	other results
CCCCC/C=C\C/C=C\C/C=C\CCCCCCC(=O)NCCO		Ki [1]: 598 nM
CCCCC/C=C\C/C=C\CCCCCCCCCC(=O)NCCO	1500	
CCCCC/C=C\C/C=C\C/C=C\C/C=C\CCCC(=O)N(C)CCO	> 10000	Ki [3]: 4980 nM; Ki [4]: 5240 nM
CCCCC/C=C\C/C=C\C/C=C\C/C=C\CCCC(=O)NC(C)(C)C	139	
CCCCC/C=C\C/C=C\C/C=C\C/C=C\CCCC(=O)N[C@@H](C)CC	377	
CCCCC/C=C\C/C=C\C/C=C\C/C=C\CCCC(=O)NCCCC	236	Ki [1]: 30 nM
CCCCC/C=C\C/C=C\C/C=C\C/C=C\CCCC(=O)N(C)C	> 1000	
CCCCC/C=C\C/C=C\C/C=C\C/C=C\CCCC(=O)NC	60	
CCCCC/C=C\C/C=C\C/C=C\C/C=C\CCCC(=O)N(CC)CC	> 1000	
CC/C=C/C/C=C\C/C=C\C/C=C\CCCCC(=O)NCCO	> 1000	
CCCCC/C=C\C/C=C\C/C=C\C/C=C\CCCC(=O)N(CCC)CCO	> 10000	
CCCCC/C=C\C/C=C\C/C=C\C/C=C\CCC(C)C(=O)NCCO (configuration not stated)		Ki [5]: 53 nM; Ki [6]: 53 nM
CCCCC/C=C\C/C=C\C/C=C\C/C=C\CCCC(=O)NCCC(C)C	575	Ki [7]: 1860 nM
CCCCC/C=C\C/C=C\C/C=C\C/C=C\CCC(C)C(=O)NCCC (configuration not stated)	7.4	
CCCCC/C=C\C/C=C\C/C=C\C/C=C\CCCC(=O)NCCN(CC)CC	> 1000	
CCCCC/C=C\C/C=C\C/C=C\C/C=C\CCCC(=O)NCCOP(=O)(O)O	191	
CCCCC/C=C\C/C=C\C/C=C\C/C=C\CCCC(=O)NC(C)(C)CC	447	
CC/C=C/C/C=C\C/C=C\CCCCCCCCCC(=O)NCCO	> 10000	
CC/C=C/C/C=C\C/C=C\CCCCCCCC(=O)NCCO		Ki [2]: Not Active
CCCCC/C=C\C/C=C\C/C=C\C/C=C\CCC(C)(C)C(=O)NCCC	6.9	
CCCCCC#CCC#CCC#CCC#CCCCC(=O)NCCO		Ki [2]: Not Active
CCCCCCCC/C=C\CCCCCCCCCC(=O)NCCO	> 1000	Ki [8]: > 10000 nM
CCCCC/C=C\C/C=C\C/C=C\C/C=C\CCCC(=O)NC(CO)C(=O)O (configuration not stated)	> 10000	

SMILES	Ki ([2]; read-out: Ki) [nM]	other results
CCCCC/C=C\C/C=C\C/C=C\C/C=C\CCC(C)C(=O)NC(C)C (configuration not stated)	8.4	
CC/C=C/C/C=C\C/C=C\C/C=C\C/C=C\C/C=C/CCC(=O)NCCO		Ki [9]: 12200 nM
CC/C=C/C/C=C\C/C=C\C/C=C\C/C=C/CCCC(=O)NCCO	162	Ki [8]: 1470 nM
CCCCC/C=C\C/C=C\C/C=C\C/C=C\CCCC(=O)N(CC)CCO	> 10000	
CCCCC/C=C\C/C=C\C/C=C\C/C=C\CCCC(=O)NC(C)(C)CO	162	
CCCCC/C=C\C/C=C\C/C=C\C/C=C\CCCC(=O)NC(C)C	13.6	
CCCCC/C=C\C/C=C\C/C=C\C/C=C\CCC(C)(C)C(=O)N[C@H](C)CO	31.1	
CCCCC/C=C\C/C=C\C/C=C\C/C=C\CCC(C)(C)C(=O)NC[C@H](C)O	46.6	
CCCCC/C=C\C/C=C\C/C=C\C/C=C\CCC(C)(C)C(=O)N[C@@H](C)CO	191	
CCCCC/C=C\C/C=C\C/C=C\C/C=C\CCCC(=O)NO	> 1000	
CCCCC/C=C\C/C=C\C/C=C\C/C=C\CCCC(=O)NCCCO		Ki [1]: 13 nM; Ki [7]: 189 nM; Ki [9]: 364 nM
CCCCC/C=C\C/C=C\C/C=C\C/C=C\CCCC(=O)NCCCCC	> 1000	
CCCCC/C=C\C/C=C\C/C=C\C/C=C\CCCC(=O)N[C@H](C)CC	240	
CCCCC/C=C\C/C=C\C/C=C\C/C=C\CCCC(=O)NC(C)C(O)c1ccccc1 (configuration not stated)	> 1000	
CCCCC/C=C\C/C=C\C/C=C\C/C=C\CCC(C)(C)C(=O)NCCO	25.5	Ki [1]: 41 nM; Ki [5]: 47 nM; Ki [8]: 47 nM
CCCCC/C=C\C/C=C\C/C=C\C/C=C\CCC(C)(C)C(=O)NC(C)C	7.2	
CCCCC/C=C\C/C=C\C/C=C\C/C=C\CCCC(=O)NCCC	11.7	Ki [1]: 7.3 nM
CCCCC/C=C\C/C=C\C/C=C\C/C=C\CCCC(=O)NCCOC	85.2	Ki [1]: 650 nM; Ki [7]: 1820 nM
CCCCC/C=C\C/C=C\CCCCCCCC(=O)NCCO (stereo in doubt; 37) [LINOLEOYLETHANOLAMIDE]		Ki [9]: > 41400 nM
CCCCC/C=C\C/C=C\C/C=C\C/C=C\CCCC(N)=O [ARACHIDONAMIDE]	> 1000	Ki [9]: 9600 nM
CCCCC/C=C\C/C=C\C/C=C\C/C=C\CCCC(=O)NCC(=O)O [ARACHIDONOYL GLYCINE]	> 10000	
CCCCCCCCCCCCCCCC(=O)NCCO [PALMIDROL]		Ki [10]: Not Active; Ki [2]: Not Active
